Measured values taken from ChEMBL document CHEMBL1151276, “Antiviral Terpenoid Constituents of Ganoderma pfeifferi” (J Nat Prod, 2005).
Values after ≈ are worked out from the molar mass of the structure shown. Active and inactive are the calls of the source. The calls are words filed in the database; no cut-off is given here.

Tests used:
Format in all cases: functional, organism-based
Candida maltosa = assay: Antimicrobial activity against Candida maltosa SBUG 700 at 200 ug/disk by agar diffusion method
In short: (§1)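 Agar diffusion per European Pharmacopoeia. Antibiotic medium No. 1 inoculated with cell suspension and poured into plates. Paper disks loaded with 200 µg substance placed on the cooled agar, then prediffused 2 h in a refrigerator. Incubation 18 h at 37 °C (C. maltosa at 27 °C). Inhibition zone diameters read at end of incubation. Penicillin G positive control.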

Escherichia coli = assay: Antimicrobial activity against Escherichia coli ATCC 11229 at 200 ug/disk by agar diffusion method; in short: as §1
Influenza A virus = assay: Antiviral activity against influenza A virus infected in MDCK cells
In short: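 Each compound (1.0 mg) was dissolved in 100 µL methanol, then in MEM, giving a 1 mg/mL stock. Compounds were tested at noncytotoxic concentrations against influenza A virus and HSV type I.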

Staphylococcus aureus = assay: Antimicrobial activity against Staphylococcus aureus ATCC 6538 at 200 ug/disk by agar diffusion method; in short: as §1

Structure (SMILES) | Activity (Candida maltosa) | Activity (Escherichia coli) | IC50 (Influenza A virus) | Activity (Staphylococcus aureus) | Activity (Influenza A virus)
CC(C)[C@@H](C)/C=C/[C@@H](C)[C@H]1CC[C@H]2C3=CC[C@H]4C[C@@H](O)CC[C@]4(C)[C@H]3CC[C@]12C | inactive | inactive | 0.78 µg/mL (≈ 1.96 µM) | inactive | 
CC(C)[C@@H](C)/C=C/[C@@H](C)[C@H]1CC[C@H]2C3=CCC4CC(=O)CC[C@]4(C)[C@H]3CC[C@]12C (stereo not given in full) | inactive | inactive |  | inactive | 
CC(CC(=O)C[C@@](C)(O)C1=C[C@H](O)[C@]2(C)[C@]1(C)C(=O)C=C1[C@@]3(C)CCC(=O)C(C)(C)[C@@H]3C[C@H]3O[C@@]132)C(=O)O (stereo not given in full) | inactive | inactive |  | inactive | 
NC12CC3CC(CC(C3)C1)C2.O=S(=O)(O)O [AMANTADINE SULFATE] |  |  | 15 µg/mL |  | 
C/C(C=O)=C\CC[C@@H](C)[C@H]1CC[C@@]2(C)C3=CC[C@H]4C(C)(C)C(=O)CC[C@]4(C)C3=CC[C@]12C [GANODERAL A] |  |  |  |  | inactive
C/C(=C\CC[C@@H](C)[C@H]1CC[C@@]2(C)C3=CC[C@H]4C(C)(C)C(=O)CC[C@]4(C)C3=CC[C@]12C)CO [GANODEROL A] | inactive | inactive |  | inactive | inactive
C/C(=C\CC[C@@H](C)[C@H]1CC[C@@]2(C)C3=C(CC[C@]12C)[C@@]1(C)CCC(=O)C(C)(C)[C@@H]1CC3=O)CO [GANODERONE A] | inactive | inactive |  | inactive | inactive
C[C@H](CCC1OC1(C)CO)[C@H]1CC[C@@]2(C)C3=C(CC[C@]12C)[C@@]1(C)CCC(=O)C(C)(C)[C@@H]1CC3=O (stereo not given in full) [GANODERONE C] |  |  | 2.6 µg/mL (≈ 5.52 µM) |  | 
C/C(C=O)=C\CC[C@@H](C)[C@H]1CC[C@@]2(C)C3=C(CC[C@]12C)[C@@]1(C)CCC(=O)C(C)(C)[C@@H]1CC3=O [LUCIALDEHYDE B] | inactive | inactive | 3 µg/mL (≈ 6.63 µM) | inactive | 
